According to ChEMBL document CHEMBL1147568, “5-lipoxygenase inhibitors with histamine H(1) receptor antagonist activity” (Bioorg Med Chem Lett, 2004):
pIC50, pKi: −log10 of the molar value.

What was measured:
Histamine H1 receptor = Histamine H1 receptor (Homo sapiens, UniProt P35367); test: In vitro binding affinity towards histamine H1 receptor expressed in CHO-K1 cells; assay type: cell-based
[1] = target: T1, Polyunsaturated fatty acid 5-lipoxygenase (Homo sapiens, UniProt P09917); test: In vitro inhibitory activity against 5-lipoxygenase in a human whole blood assay; assay type: tissue-based
T1 sequence (P09917 whole entry): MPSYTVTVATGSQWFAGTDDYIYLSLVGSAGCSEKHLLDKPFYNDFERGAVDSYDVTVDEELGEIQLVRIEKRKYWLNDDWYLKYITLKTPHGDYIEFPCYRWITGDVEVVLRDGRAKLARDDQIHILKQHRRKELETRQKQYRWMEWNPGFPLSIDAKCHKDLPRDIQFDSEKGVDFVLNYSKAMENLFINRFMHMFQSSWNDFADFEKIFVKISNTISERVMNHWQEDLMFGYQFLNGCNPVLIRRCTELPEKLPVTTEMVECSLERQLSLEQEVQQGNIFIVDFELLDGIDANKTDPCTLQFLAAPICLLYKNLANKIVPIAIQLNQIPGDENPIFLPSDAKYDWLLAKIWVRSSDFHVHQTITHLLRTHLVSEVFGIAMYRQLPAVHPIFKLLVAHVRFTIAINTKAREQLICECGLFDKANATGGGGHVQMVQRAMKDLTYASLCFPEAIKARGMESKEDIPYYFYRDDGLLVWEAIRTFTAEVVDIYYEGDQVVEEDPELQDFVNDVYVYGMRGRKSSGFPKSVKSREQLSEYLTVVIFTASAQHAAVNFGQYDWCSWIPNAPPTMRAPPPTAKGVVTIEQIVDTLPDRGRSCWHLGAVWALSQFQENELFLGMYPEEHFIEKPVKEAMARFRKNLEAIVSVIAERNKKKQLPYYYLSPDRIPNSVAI

[2] = target: T2, Polyunsaturated fatty acid 5-lipoxygenase (Rattus norvegicus, UniProt P12527); test: In vitro inhibitory activity against 5-lipoxygenase in an RBL-2H3 cell lysate; assay type: cell-based
T2 sequence (P12527 whole entry): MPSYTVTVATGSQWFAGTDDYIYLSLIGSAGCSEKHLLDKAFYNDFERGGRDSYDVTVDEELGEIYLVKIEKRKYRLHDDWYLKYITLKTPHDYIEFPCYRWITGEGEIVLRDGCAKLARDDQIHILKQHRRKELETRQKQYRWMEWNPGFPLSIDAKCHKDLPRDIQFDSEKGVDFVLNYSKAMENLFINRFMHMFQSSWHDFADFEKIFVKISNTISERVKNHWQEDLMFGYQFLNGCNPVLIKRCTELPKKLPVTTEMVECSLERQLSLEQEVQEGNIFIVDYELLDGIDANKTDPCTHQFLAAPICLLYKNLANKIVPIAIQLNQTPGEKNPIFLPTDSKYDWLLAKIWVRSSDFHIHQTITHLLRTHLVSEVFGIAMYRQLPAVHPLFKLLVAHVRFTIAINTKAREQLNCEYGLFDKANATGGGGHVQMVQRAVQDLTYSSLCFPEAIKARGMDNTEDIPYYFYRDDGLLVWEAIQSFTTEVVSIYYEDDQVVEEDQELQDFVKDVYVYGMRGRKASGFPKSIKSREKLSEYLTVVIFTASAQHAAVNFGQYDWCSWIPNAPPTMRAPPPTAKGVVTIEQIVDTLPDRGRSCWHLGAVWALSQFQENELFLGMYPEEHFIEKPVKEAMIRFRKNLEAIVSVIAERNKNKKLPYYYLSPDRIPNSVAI

[3] = Permeability in Caco-2 cells of compound; assay type: ADME, cell-based; settings: human
How it was run: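 Permeability measured across Caco-2 cells and reported as apparent permeability (Papp) in cm/sec.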

Rattus norvegicus = species on record: Rattus norvegicus; test: Intrinsic clearance of compound against NADPH-fortified rat liver microsomes; assay type: ADME, Microsome
How it was run: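 Compound incubated with NADPH-fortified rat liver microsomes to measure metabolic stability. Intrinsic clearance is reported as µL/min/mg protein.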

Chain of Histamine H1 receptor (P35367 whole entry): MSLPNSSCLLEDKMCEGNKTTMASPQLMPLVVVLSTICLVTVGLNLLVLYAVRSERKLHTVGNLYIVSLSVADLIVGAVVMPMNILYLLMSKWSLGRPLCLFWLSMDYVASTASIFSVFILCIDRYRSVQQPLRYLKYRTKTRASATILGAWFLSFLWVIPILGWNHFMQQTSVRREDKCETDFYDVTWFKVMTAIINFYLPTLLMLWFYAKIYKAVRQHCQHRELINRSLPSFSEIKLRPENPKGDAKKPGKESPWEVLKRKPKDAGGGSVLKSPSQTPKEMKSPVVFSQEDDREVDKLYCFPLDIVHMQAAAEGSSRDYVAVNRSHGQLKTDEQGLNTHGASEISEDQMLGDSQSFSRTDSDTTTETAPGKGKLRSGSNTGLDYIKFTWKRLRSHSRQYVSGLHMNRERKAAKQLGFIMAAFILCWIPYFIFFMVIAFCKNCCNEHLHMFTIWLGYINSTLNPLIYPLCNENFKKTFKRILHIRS

Compound	pKi (Histamine H1 receptor)	pIC50 [1]	pIC50 [2]	Permeability [3] [nm/s]	Clint (Rattus norvegicus)
CC(C#Cc1ccc(CN2CCN([C@H](c3ccccc3)c3ccc(Cl)cc3)CC2)o1)N(O)C(N)=O (some centres undefined)	6.72	5.46	–	–	–
NC(=O)N(O)CCC#Cc1ccc(CN2CCN([C@H](c3ccccc3)c3ccc(Cl)cc3)CC2)o1	–	6.38	> 6.70	60	33 ul min-1 (mg of protein)-1
NC(=O)N(O)CCC#C[C@@H]1CC[C@@H](COc2ccc(F)cc2)O1	–	6.93	–	–	–
NC(=O)N(O)CCC#Cc1ccc(CN2CCN(C(c3ccc(F)cc3)c3ccc(F)cc3)CC2)o1	–	6.77	> 6.70	–	–

Further lines, with some results ahead:

pKi (Histamine H1 receptor)	pIC50 [1]	Compound	pIC50 [2]	Permeability [3] [nm/s]	Clint (Rattus norvegicus)
7.30	–	NC(=O)N(O)CCC#C[C@@H]1CC[C@@H](CN2CCN([C@H](c3ccccc3)c3ccc(Cl)cc3)CC2)O1	–	–	–
6.74	6.29	NC(=O)N(O)CCC#C[C@H]1CC[C@H](CN2CCN([C@H](c3ccccc3)c3ccc(Cl)cc3)CC2)O1	–	–	–
6.18	6.85	NC(=O)N(O)CCC#C[C@@H]1CC[C@@H](CN2CCN(C(c3ccc(F)cc3)c3ccc(F)cc3)CC2)O1	–	–	–
